Assay results published in article PMC7115694 (European Journal of Medicinal Chemistry, 2010).

B1: UDA (protein, UniProt P11218 24-372, looked up)
Lectin/endochitinase 1: QRCGSQGGGGTCPALWCCSIWGWCGDSEPYCGRTCENKCWSGERSDHRCGAAVGNPPCGQDRCCSVHGWCGGGNDYCSGSKCQYRCSSSVRGPRVALSGNSTANSIGNVVVTEPLFDQMFSHRKDCPSQGFYSYHSFLVAAESFPAFGTIGDVATRKREVAAFLAHISQATSGERSDVENPHAWGLCHINTTTVTENDFCTSSDWPCAAGKKYSPRGPIQLTHNFNYGLAGQAIGEDLIQNPDLVEKDPIISFKTALWFWMSQHDNKPSCHDIVLNANSAANRIPNKGVIGNIISRAFGHDDFAVRSSSIGFYKRYCDMLGVSYGHDLKYWFDNTPSSEFQRIQMRVAA

Legend:
Assay type in all cases: cell-based
[1] = test system: HeLa cells; experiment: Cytotoxicity in uninfected cell cultures; details: cell morphology
Outline: (§1)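 Uninfected cell cultures are exposed to serial dilutions of test compound in parallel with the virus cytopathicity assays. Cells are examined microscopically. Minimum cytotoxic concentration is the lowest concentration causing a microscopically detectable alteration of normal cell morphology.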

[2] = test system: Para-influenza-3 virus; experiment: organism not typed; details: Vero, read-out: EC50 Para-influenza-3 virus
[3] = test system: Punta Toro virus; experiment: microbe, parasite or virus in culture; details: Vero, read-out: EC50 Punta Toro virus
[4] = test system: Coxsackie virus B4; experiment: microbe, parasite or virus in culture; details: Enterovirus B, B4, HeLa, read-out: EC50 Coxsackie virus B4 visual CPE score
[5] = test system: Reovirus-1; experiment: organism not typed; details: Vero, read-out: EC50 Reovirus-1
[6] = test system: Sindbis virus; experiment: microbe, parasite or virus in culture; details: Vero, read-out: EC50 Sindbis virus
[7] = test system: Vero cells; experiment: Cytotoxicity in uninfected cell cultures; details: cell morphology
Outline: as §1

[8] = test system: Vesicular stomatitis virus; experiment: microbe, parasite or virus in culture; details: HEL, read-out: EC50 Vesicular stomatitis virus
[9] = test system: Vaccinia virus; experiment: microbe, parasite or virus in culture; details: Orthopoxvirus vaccinia, HEL, read-out: EC50 Vaccinia virus
[10] = test system: Herpes simplex virus-2 (G); experiment: microbe, parasite or virus in culture; details: Human alphaherpesvirus 2, HEL, read-out: EC50 Herpes simplex virus-2 (G)
[11] = test system: Herpes simplex virus-1 (KOS); experiment: microbe, parasite or virus in culture; details: Human alphaherpesvirus 1, HEL, read-out: EC50 Herpes simplex virus-1 (KOS)
[12] = test system: HEL cells; experiment: Cytotoxicity in uninfected cell cultures; details: microscopically detectable alteration of cell morphology
Outline: as §1

[13] = test system: S. aureus, B. subtilis and E. coli; experiment: Average antibacterial activity; details: average antibacterial activity (pMICsa + pMICbs + pMICec)/3
[14] = test system: C. albicans and A. niger; experiment: Average antifungal activity; details: average antifungal activity (pMICca + pMICan)/2
[15] = test system: Feline Herpes virus; experiment: organism not typed; details: for EC50: CRFK, read-out: EC50 Feline Corona Virus
[16] = test system: S. aureus; experiment: Minimum bactericidal concentration; details: static when MBC 3-fold higher than MIC
[17] = test system: Candida albicans; experiment: MIC by tube dilution method; details: observed, C. albicans, 37 °C 48 h
[18] = test system: Bacillus subtilis; experiment: MIC by tube dilution method; details: observed, B. subtilis, 37 °C 24 h
Outline: (§2)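 Test compound is diluted in double strength nutrient broth (I.P.) by tube dilution, with ciprofloxacin as reference. Samples incubated at 37 °C for 24 h. MIC is the lowest concentration inhibiting microbial growth, transformed into pMIC for analysis.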

[19] = test system: Escherichia coli; experiment: MIC by tube dilution method; details: observed, E. coli, 37 °C 24 h
Outline: as §2

[20] = test system: Staphylococcus aureus; experiment: MIC by tube dilution method; details: observed, S. aureus, 37 °C 24 h
[21] = test system: S. aureus, B. subtilis, E. coli, C. albicans and A. niger; experiment: Average antimicrobial activity; details: mean of five pMIC values
[22] = test system: Aspergillus niger; experiment: MIC by tube dilution method; details: observed, A. niger, 25 °C 7 d
[23] = test system: B. subtilis; experiment: Minimum bactericidal concentration; details: static when MBC 3-fold higher than MIC
[24] = test system: Feline Corona virus (FIPV); details: CRFK cell cultures, MTS assay

Row | Molecule | Cytotoxicity Minimum cytotoxic concentration [1] | EC50 [2] | EC50 [5] | Minimum cytotoxic concentration [7] | EC50 [8] | EC50 [9] | Minimum cytotoxic concentration [12] | pMICab [13] | pMICaf [14] | EC50 [15] | pMICca [17] | pMICbs [18] | pMICec [19] | pMICsa [20] | pMICam [21] | pMICan [22] | also measured
1 | Nc1ncnc2c1ncn2C[C@H](O)CO [(S)-DHPA] | >250 µM | > 250 µM | > 250 µM | >250 µM | – | – | – | – | – | – | – | – | – | – | – | – | EC50 [3]: > 250 µM; EC50 [4]: > 250 µM; EC50 [6]: > 250 µM
2 | O=c1[nH]c(=O)n([C@H]2C[C@H](O)[C@@H](CO)O2)cc1/C=C/Br [Brivudin] | – | – | – | – | > 250 µM | 112 µM | – | – | – | – | – | – | – | – | – | – | –
3 | Nc1ccn(C[C@@H](CO)OCP(=O)(O)O)c(=O)n1 [Cidofovir] | – | – | – | – | > 250 µM | > 250 µM | – | – | – | – | – | – | – | – | – | – | EC50 [10]: 0.2 µM; EC50 [11]: 0.4 µM
4 | Cc1ccccc1C(=O)n1c(-c2ccc(S(=O)(=O)O)cc2)nc2ccccc21 [Compound 10] | >100 µg/mL | > 100 µg/mL | > 100 µg/mL | >100 µg/mL | – | – | >100 µg/mL | 2.10 | 1.35 | > 100 µg/mL | 1.50 | 2.10 | 2.10 | 2.10 | 1.80 | 1.20 | bacteriostatic/bactericidal action against S. aureus [16]: active bacteriocidal agents
5 | Cc1ccc(C(=O)n2c(-c3ccc(S(=O)(=O)O)cc3)nc3ccccc32)cc1 [Compound 11] | >100 µg/mL | > 100 µg/mL | > 100 µg/mL | >100 µg/mL | – | – | >100 µg/mL | 2.05 | 1.20 | > 100 µg/mL | 1.50 | 1.95 | 2.10 | 2.10 | 1.71 | 0.89 | bacteriostatic/bactericidal action against B. subtilis [23]: active bacteriocidal agents
6 | CCCCC(=O)n1c(-c2ccc(S(=O)(=O)O)cc2)nc2ccccc21 [Compound 17] | >100 µg/mL | > 100 µg/mL | > 100 µg/mL | >100 µg/mL | – | – | >100 µg/mL | 1.76 | 1.31 | > 100 µg/mL | 1.46 | 1.76 | 1.76 | 1.76 | 1.58 | 1.16 | bacteriostatic/bactericidal action against B. subtilis [23]: active bacteriocidal agents; bacteriostatic/bactericidal action against S. aureus [16]: active bacteriocidal agents
7 | CCCCCCCCCCCCCCCC(=O)n1c(-c2ccc(S(=O)(=O)O)cc2)nc2ccccc21 [Compound 19] | >100 µg/mL | > 100 µg/mL | > 100 µg/mL | >100 µg/mL | – | – | >100 µg/mL | 2.02 | 1.61 | > 100 µg/mL | 1.61 | 2.23 | 1.61 | 2.23 | 1.86 | 1.61 | –
8 | Cc1ccc(S(=O)(=O)n2c(-c3ccc(S(=O)(=O)O)cc3)nc3ccccc32)cc1 [Compound 20] | >100 µg/mL | > 100 µg/mL | > 100 µg/mL | >100 µg/mL | – | – | >100 µg/mL | 1.74 | 1.39 | > 100 µg/mL | 1.54 | 1.84 | 1.54 | 1.84 | 1.60 | 1.23 | EC50 [6]: > 100 µg/mL
9 | Nc1nc(O)c2ncn(COC(CO)CO)c2n1 [Ganciclovir] | – | – | – | – | > 100 µM | > 100 µM | >100 µM | – | – | – | – | – | – | – | – | – | EC50 [10]: 0.03 µM; EC50 [11]: 0.03 µM
10 | NC(=O)c1ncn([C@@H]2O[C@H](CO)[C@@H](O)[C@H]2O)n1 [Ribavirin] | >250 µM | 95 µM | – | >250 µM | > 250 µM | 10 µM | >250 µM | – | – | – | – | – | – | – | – | – | EC50 [10]: 2 µM; EC50 [11]: 1 µM; EC50 [6]: > 250 µM
11 | B1 | – | – | – | – | – | – | – | – | – | – | – | – | – | – | – | – | EC50 Feline Herpes Virus (FIPV) [24]: 1.5 µg/mL; EC50 Feline Corona Virus ([15]; CRFK cell cultures, MTS assay): 0.4 µg/mL
